Our source for the IC50 values is BindingDB's records for doi:10.1021/jm00077a002 (Merck Research Laboratories, 1994).

Usually IC50 stands for the concentration that gives 50% inhibition. A lower IC50 goes with greater potency.

The target in assay [1] is T1, Oxytocin receptor (Rattus norvegicus, UniProt P70536).
T1 sequence (P70536 whole entry): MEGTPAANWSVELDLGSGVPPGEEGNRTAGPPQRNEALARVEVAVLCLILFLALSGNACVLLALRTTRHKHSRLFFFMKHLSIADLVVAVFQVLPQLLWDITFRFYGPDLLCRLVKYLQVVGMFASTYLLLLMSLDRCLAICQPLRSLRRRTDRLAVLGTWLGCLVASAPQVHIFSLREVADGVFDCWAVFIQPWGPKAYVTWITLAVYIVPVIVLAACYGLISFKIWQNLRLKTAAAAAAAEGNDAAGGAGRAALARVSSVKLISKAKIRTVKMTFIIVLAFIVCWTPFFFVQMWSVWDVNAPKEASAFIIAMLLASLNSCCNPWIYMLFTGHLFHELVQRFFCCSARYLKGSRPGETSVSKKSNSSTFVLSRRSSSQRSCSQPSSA
As to the kind of experiment: ChEBML_145031. The source says:
Tested against rat uterine OT receptor

The target in assay [2] is T2, Vasopressin V1a/V1b receptor (Rattus norvegicus, UniProt P30560+P48974). As to the kind of experiment: ChEBML_211079. The source says: (§1) Inhibition of radioligand [3H]AVP binding to the vasopressin V1 receptor in rat liver tissue
T2 sequence (P30560 whole entry): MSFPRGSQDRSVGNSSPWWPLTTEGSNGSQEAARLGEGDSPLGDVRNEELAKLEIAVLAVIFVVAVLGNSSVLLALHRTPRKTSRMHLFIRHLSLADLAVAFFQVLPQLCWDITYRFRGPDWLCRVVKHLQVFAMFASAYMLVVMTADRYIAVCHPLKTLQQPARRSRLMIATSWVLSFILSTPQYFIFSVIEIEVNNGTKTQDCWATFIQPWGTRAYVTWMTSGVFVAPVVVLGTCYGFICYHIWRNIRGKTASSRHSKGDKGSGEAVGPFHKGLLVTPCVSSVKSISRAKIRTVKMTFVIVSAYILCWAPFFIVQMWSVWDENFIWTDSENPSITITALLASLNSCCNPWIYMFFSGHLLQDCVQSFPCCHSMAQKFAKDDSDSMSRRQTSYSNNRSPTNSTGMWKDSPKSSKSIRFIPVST
T2 sequence (P48974 whole entry): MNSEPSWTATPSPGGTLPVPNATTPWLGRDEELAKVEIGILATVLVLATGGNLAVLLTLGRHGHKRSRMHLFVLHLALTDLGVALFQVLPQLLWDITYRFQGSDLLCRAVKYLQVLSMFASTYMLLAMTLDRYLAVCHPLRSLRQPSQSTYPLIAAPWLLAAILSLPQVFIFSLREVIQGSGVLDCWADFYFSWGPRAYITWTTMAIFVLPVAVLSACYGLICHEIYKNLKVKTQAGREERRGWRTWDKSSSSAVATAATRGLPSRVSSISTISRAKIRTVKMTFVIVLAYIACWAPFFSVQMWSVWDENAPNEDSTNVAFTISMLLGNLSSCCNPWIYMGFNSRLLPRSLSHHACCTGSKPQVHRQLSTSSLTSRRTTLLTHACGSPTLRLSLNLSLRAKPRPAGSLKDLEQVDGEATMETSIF
For another assay, the target named is Vasopressin V2 receptor (Rattus norvegicus, UniProt Q00788). As to the kind of experiment: Inhibition of radioligand [3H]-AVP binding to the vasopressin V2 receptor in rat kidney tissue. Put shortly:
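[3H]AVP (80–90 Ci/mmol) at 2 nM competed on crude membranes from male rat kidney medulla (V2 sites). Equilibrium 30 min at 30 °C in 100 mM Tris-HCl, 5 mM MgCl2, 0.1% BSA, 50 μM PMSF, 50 μg/mL bacitracin, pH 8.0. Nonspecific binding with 10 μM unlabeled AVP. Glass-fiber filtration. IC50 by linear regression of % inhibition vs log concentration, seven concentrations.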

The target in assay [3] is T1, Oxytocin receptor. Description: Inhibition of radioligand [3H]oxytocin binding at the oxytocin (OT) receptor in rat uterine tissue. Put shortly:
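Uteri taken from rats given diethylstilbestrol dipropionate (0.3 mg/kg ip, 18–24 h before), crude membranes. 1 nM [3H]OT (30–60 Ci/mmol), equilibrium 60 min at 22 °C in 50 mM Tris-HCl, 5 mM MgCl2, 0.1% BSA, pH 7.4. Nonspecific binding with 1 mM unlabeled OT. Filtered on glass fiber. Initial single-concentration screen, then IC50 from seven concentrations by linear regression.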

The target in assay [4] is T2, Vasopressin V1a/V1b receptor. The assay is described as §1. Summed up:
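Crude membranes from male rat liver (V1 sites) competed with 1 nM [3H]AVP (80–90 Ci/mmol). Equilibrium 30 min, 30 °C, buffer 100 mM Tris-HCl, 5 mM MgCl2, 0.1% BSA, 50 μM PMSF, 50 μg/mL bacitracin, pH 8.0. 10 μM unlabeled AVP for nonspecific binding. Filtration through glass-fiber filters. IC50 from linear regression over seven concentrations.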

Sequence of Vasopressin V2 receptor (Q00788 whole entry): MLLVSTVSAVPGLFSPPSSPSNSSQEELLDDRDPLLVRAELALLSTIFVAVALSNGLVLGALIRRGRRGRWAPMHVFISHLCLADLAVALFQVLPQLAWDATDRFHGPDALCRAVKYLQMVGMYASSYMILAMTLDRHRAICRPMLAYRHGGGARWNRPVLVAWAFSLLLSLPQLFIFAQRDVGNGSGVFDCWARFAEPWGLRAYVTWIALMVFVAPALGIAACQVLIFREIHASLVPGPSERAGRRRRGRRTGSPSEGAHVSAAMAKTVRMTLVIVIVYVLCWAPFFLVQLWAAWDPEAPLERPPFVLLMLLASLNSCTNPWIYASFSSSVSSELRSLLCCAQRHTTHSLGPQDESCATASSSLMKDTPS

`CC1(C)[C@@H]2CC[C@@]1(CS(=O)(=O)N1CCC3(CCc4ccccc43)CC1)[C@@H](n1c(O)c(Cc3cnc[nH]3)[nH]c1=O)C2` [3-[7,7-dimethyl-1-spiro[2,3-dihydro-1H-indene-1,4'-(hexahydropyridine)]-1-ylsulfonylmethyl-(1S,2S,4R)-bicyclo[2.2.1]hept-2-yl]-5-(1H-4-imidazolylmethyl)tetrahydro-1H-2,4-imidazoledione]: the IC50 against Oxytocin receptor [1] came out at 13 nM; in assay [2], 420 nM; on Vasopressin V2 receptor, 1500 nM; at Oxytocin receptor [3], 13 nM; in assay [4], 420 nM.
